Experimental data pooled from the literature.
≈ marks a conversion by molar mass, not a printed value.

| SMILES | organism | test | test system | setting | quantity | value |
| --- | --- | --- | --- | --- | --- | --- |
| CCOC(=O)c1ccccc1S(=O)(=O)NC(=O)Nc1nc(Cl)cc(OC)n1 | Lodderomyces parapsilosis | microbial growth, broth dilution |  | 24 h | MIC50 | 1.1 µM |
| Cn1cnc2nc(NCc3ccc(Cl)c(Cl)c3)[nH]c(=O)c21 | Bacteroides fragilis | microbial growth, agar dilution |  | 48 h | MIC | > 32 µg/mL |
| O=C(NCc1ccc2c(c1)OCO2)c1ccc(Br)cc1F | Aspergillus brasiliensis | microbial growth | ATCC16404 | 72 h | MIC | > 200 µM |
| Cc1ncc([N+](=O)[O-])n1CCO | Bacteroides fragilis | microbial growth |  |  | MIC50 | 0.5 µg/mL |
| O=c1[nH]c(=O)n([C@H]2C[C@H](O)[C@@H](CO)O2)cc1/C=C/Br | Human alphaherpesvirus 1 | cytopathic effect | HEL |  | EC50 | 2000 nM |
| Nc1ccn(C[C@@H](CO)OCP(=O)(O)O)c(=O)n1 | Human alphaherpesvirus 1 | cytopathic effect | HEL |  | EC50 | 2000 nM |
| Nc1nc2c(ncn2COCCO)c(=O)[nH]1 | Human alphaherpesvirus 1 | cytopathic effect | HEL |  | EC50 | 200 nM |
| CC[C@H](C)C[C@H](C)CCCCCCCCC(=O)N[C@H]1C[C@@H](O)[C@@H](NCCN)NC(=O)[C@@H]2[C@@H](O)CCN2C(=O)[C@H]([C@H](O)CCN)NC(=O)[C@H]([C@H](O)[C@@H](O)c2ccc(O)cc2)NC(=O)[C@@H]2C[C@@H](O)CN2C(=O)[C@H]([C@@H](C)O)NC1=O | Lodderomyces parapsilosis | microbial growth, broth dilution | ATCC22019 |  | MIC | 0.5 µg/mL |
| O=[N+]([O-])c1ccc(C2=[N+]([O-])c3ccccc3N3CCN=C23)cc1 | Bacteroides fragilis | microbial growth |  |  | MIC50 | ≤ 0.06 µg/mL |
| CC(C)[C@H](N)C(=O)OCCCCCn1cnc2nc(NCc3ccc(Cl)c(Cl)c3)[nH]c(=O)c21 | Bacteroides fragilis | microbial growth, agar dilution |  | 48 h | MIC | > 32 µg/mL |
| OC(Cn1cncn1)(Cn1cncn1)c1ccc(F)cc1F | Aspergillus niger | microbial killing |  |  | MFC | 40 µM (≈ 12.3 µg/mL) |
| CCCCCOc1ccc(-c2cc(-c3ccc(C(=O)N[C@H]4C[C@@H](O)[C@@H](O)NC(=O)[C@@H]5[C@@H](O)[C@@H](C)CN5C(=O)[C@H]([C@H](O)CC(N)=O)NC(=O)[C@H]([C@H](O)[C@@H](O)c5ccc(O)c(OS(=O)(=O)O)c5)NC(=O)[C@@H]5C[C@@H](O)CN5C(=O)[C@H]([C@@H](C)O)NC4=O)cc3)no2)cc1 | Lodderomyces parapsilosis | microbial growth |  |  | MIC90 | 4 µg/mL (≈ 3.15 µM) |
